Screening data (PubChem)
Rows were chosen to be rich in hits. Some 1.6% of all compounds tested hit in one or more screens of this group.
MBD2 inh – inhibitors of MBD2 binding to methylated DNA, primary screen, biochemical, TR-FRET, DNA-binding domain, human | actives 0.31% (n = 370,000) | Methyl-CpG-binding domain protein 2 (Homo sapiens), Q9UBB5 | MBD2 binding to methylated oligonucleotide | AID 686964, 2013 | inhibition, % at 4.4 µM; in the data active = inhibition above about 13%
Target sequence (Q9UBB5 whole entry, looked up, the tested form may be a part): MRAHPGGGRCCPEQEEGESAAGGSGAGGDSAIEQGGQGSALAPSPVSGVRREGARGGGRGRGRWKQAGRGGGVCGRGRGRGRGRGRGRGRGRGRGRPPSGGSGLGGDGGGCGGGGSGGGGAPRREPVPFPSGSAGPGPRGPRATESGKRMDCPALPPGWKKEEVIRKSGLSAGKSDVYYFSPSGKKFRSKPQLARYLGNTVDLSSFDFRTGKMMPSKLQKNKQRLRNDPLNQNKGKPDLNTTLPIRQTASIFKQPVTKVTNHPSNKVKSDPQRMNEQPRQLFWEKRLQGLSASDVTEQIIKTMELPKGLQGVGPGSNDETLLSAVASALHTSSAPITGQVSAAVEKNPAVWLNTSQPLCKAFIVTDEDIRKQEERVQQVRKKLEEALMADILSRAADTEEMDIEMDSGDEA
LEDGF integ inh – blockers of LEDGF/p75-dependent integrase strand transfer – biochemical, TR-FRET, high throughput, primary screen. HIV-1 integrase (with human LEDGF/p75). TR-FRET IN-LEDGF/p75 DNA integration, Eu/Cy5. inhibition, % at 3.7 µM. actives 0.64% (n = 370,000);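 active = inhibition above the screen-wide mean plus 3 SD, cut at about 13% in these data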;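 also: signal is the Cy5 over europium emission ratio at 671 and 618 nm; 0% = plate median of compound wells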
TDP2 absorb – human TDP2 enzyme inhibitors, primary screen, biochemical, epi absorbance, recombinant enzyme; Tyrosyl-DNA phosphodiesterase 2 (Homo sapiens), O95551; T5PNP hydrolysis, p-nitrophenol absorbance 415 nm; inhibition, % at 12.8 µM; actives 0.34% (n = 370,000); AID 720702, 2013;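 active = inhibition above the mean of all tested compounds plus 3 SD, set per campaign, cut at about 25% in these data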;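 also: 0% = DMSO with enzyme and 100% = buffer with substrate but no TDP2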
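Material: recombinant human TDP2; quantity: TDP2 enzyme at 120 nM final; medium: Tris-HCl pH 7.5 with MgCl2; compound: single concentration, 12.8 µM nominal, with 1% DMSO; incubation: 2 h enzyme incubation at 37 °C; signal: epi absorbance; measure: percent inhibition; benchmarks: high control without enzyme, low control DMSO plus TDP2; repeats: singlicate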
UHRF1 binding – UHRF1 methylated DNA binding inhibitors, primary screen, counter-screen for MBD2 inhibitor project, biochemical, TR-FRET, human UHRF1, single concentration; inhibition, % at 4.4 µM; E3 ubiquitin-protein ligase UHRF1 (Homo sapiens), Q96T88; actives 0.75% (n = 370,000); UHRF1 binding to methylated oligo; AID 687016, 2013; in the data active = inhibition above about 21%;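 also: UHRF1 SRA domain binding a hemimethylated CpG hairpin DNA probe; 0% = median of test compound wells and 100% = reference inhibitor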
An asterisk follows results filed as active.

`COc1cc(/C=N/NC(=O)CCc2ccccc2)ccc1O` gave MBD2 inh 2.2, LEDGF integ inh -1.6, TDP2 absorb 10.2 and UHRF1 binding -4.5.
Screening Oc1cccc(C=NCc2ccccc2)c1O returned MBD2 inh -0.8, LEDGF integ inh 65.5*, TDP2 absorb 10.1 and UHRF1 binding 7.3.
For N#CCc1cccnc1Sc1ccc(Cl)cc1 the results were MBD2 inh 2.1, LEDGF integ inh 0.6, TDP2 absorb 9.1 and UHRF1 binding 26.1*.
O=C(Nc1ccc(OC(F)F)cc1)c1ncc(Cl)c(Cl)c1Cl was read as MBD2 inh 12.9, LEDGF integ inh -4.8, TDP2 absorb -3.0 and UHRF1 binding 24.0*.
For Cc1n[nH]c(C)c1S(=O)(=O)N1CCC(C(=O)O)CC1 the results were MBD2 inh 9.9, LEDGF integ inh -3.9, TDP2 absorb 4.1 and UHRF1 binding 20.7*.
For CCCCCCCCN1CN2Cc3cc(OC)ccc3C2CS1(=O)=O (configuration not stated) the results were MBD2 inh 2.0, LEDGF integ inh -1.1, TDP2 absorb 2.1 and UHRF1 binding -0.8.
For CNC(=O)c1sc(-c2ccccc2)nc1C the results were MBD2 inh 0.1, LEDGF integ inh -1.2, TDP2 absorb 5.5 and UHRF1 binding 33.1*.
`Cc1ccc(S(=O)(=O)N2CCCCC2)cc1NC(=O)COC(=O)c1ccc(O)cc1` gave MBD2 inh -0.9, LEDGF integ inh -2.0, TDP2 absorb 2.9 and UHRF1 binding 34.3*.
`[O-][n+]1cccc2c(Br)cc(Br)c(O)c21` gave MBD2 inh -4.7, LEDGF integ inh 5.2, TDP2 absorb 2.6 and UHRF1 binding -7.2.
Screening O=C(CSc1nnc(-c2ccccc2)n1-c1ccccc1)Nc1ccc(Oc2ccccc2)cc1 returned MBD2 inh 0.3, LEDGF integ inh -2.4, TDP2 absorb -7.0 and UHRF1 binding 0.1.
`CCCc1cc2c(OC(=O)CC)c(-c3ccc(C(=O)OCC)o3)c(=O)oc2cc1OC` gave MBD2 inh 10.3, LEDGF integ inh 2.8, TDP2 absorb 7.2 and UHRF1 binding 24.2*.
Screening CCOC(=O)Nc1nc(C)c(C(=O)c2ccc(Cl)cc2)s1 returned MBD2 inh -3.5, LEDGF integ inh -1.9, TDP2 absorb -3.6 and UHRF1 binding -3.8.
COC(=O)[C@H](Cc1ccccc1)NC(=O)[C@H]1C[C@@]2(N3CCCC3)c3ccccc3N(C(=O)OC(C)(C)C)[C@H]2N1C(=O)OC(C)(C)C was read as MBD2 inh -0.4, LEDGF integ inh 0.3, TDP2 absorb -5.0 and UHRF1 binding 0.3.
Screening COC(=O)[C@]12C[C@H](CC(=O)N3CCSCC3)C(=O)N(Cc3ccco3)C1=C[C@H](C(C)(C)C)O[C@@H]2C returned MBD2 inh 1.7, LEDGF integ inh -4.9, TDP2 absorb 0.5 and UHRF1 binding 1.9.
`COCC1CCCCN1C(=O)c1cccc(OC2CCN(S(C)(=O)=O)CC2)c1` (configuration not stated) gave MBD2 inh 2.5, LEDGF integ inh -3.0, TDP2 absorb 17.1 and UHRF1 binding 31.3*.
Screening Cc1cc(C(=O)N/N=C/C=C/c2ccccc2)n[nH]1 returned MBD2 inh 3.0, LEDGF integ inh -3.0, TDP2 absorb -0.2 and UHRF1 binding 0.8.
N=C(N)SCc1ccc(O)c([N+](=O)[O-])c1 was read as MBD2 inh -0.3, LEDGF integ inh 1.4, TDP2 absorb -2.0 and UHRF1 binding 38.0*.
O=C1/C(=C\c2ccco2)CCC/C1=C\c1ccco1 was read as MBD2 inh 18.6*, LEDGF integ inh 71.0*, TDP2 absorb 1.1 and UHRF1 binding 55.9*.
`Cc1n[nH]c(C)c1S(=O)(=O)N1CCCC(C(=O)O)C1` (configuration not stated) gave MBD2 inh 0.1, LEDGF integ inh -3.5, TDP2 absorb 3.5 and UHRF1 binding -0.4.
For CCn1cc(C(=O)NCCCN2CCN(C)CC2)c(=O)c2cc(S(=O)(=O)N3CCc4ccccc4C3)ccc21 the results were MBD2 inh -5.7, LEDGF integ inh -0.9, TDP2 absorb 8.1 and UHRF1 binding 41.4*.
